# Source: PubChem (Johns Hopkins Ion Channel Center)
# TRPC6 inhibitor: mouse TRPC6 channel inhibition; B-score at 10 µM; HEK293-TRPC6, membrane potential dye, ACh-evoked depolarization; stronger effect = lower value; actives 1.1% (n = 310,000); Q61143; AID 2553;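 active = B-score under library mean minus 3 SD, initial fluorescence not abnormally high, positive integrated signal ratio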;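 also: B-score derived from integrated fluorescence ratio over the kinetic read; more negative B-score means stronger inhibition of depolarization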
# Target sequence (Q61143 whole entry, looked up): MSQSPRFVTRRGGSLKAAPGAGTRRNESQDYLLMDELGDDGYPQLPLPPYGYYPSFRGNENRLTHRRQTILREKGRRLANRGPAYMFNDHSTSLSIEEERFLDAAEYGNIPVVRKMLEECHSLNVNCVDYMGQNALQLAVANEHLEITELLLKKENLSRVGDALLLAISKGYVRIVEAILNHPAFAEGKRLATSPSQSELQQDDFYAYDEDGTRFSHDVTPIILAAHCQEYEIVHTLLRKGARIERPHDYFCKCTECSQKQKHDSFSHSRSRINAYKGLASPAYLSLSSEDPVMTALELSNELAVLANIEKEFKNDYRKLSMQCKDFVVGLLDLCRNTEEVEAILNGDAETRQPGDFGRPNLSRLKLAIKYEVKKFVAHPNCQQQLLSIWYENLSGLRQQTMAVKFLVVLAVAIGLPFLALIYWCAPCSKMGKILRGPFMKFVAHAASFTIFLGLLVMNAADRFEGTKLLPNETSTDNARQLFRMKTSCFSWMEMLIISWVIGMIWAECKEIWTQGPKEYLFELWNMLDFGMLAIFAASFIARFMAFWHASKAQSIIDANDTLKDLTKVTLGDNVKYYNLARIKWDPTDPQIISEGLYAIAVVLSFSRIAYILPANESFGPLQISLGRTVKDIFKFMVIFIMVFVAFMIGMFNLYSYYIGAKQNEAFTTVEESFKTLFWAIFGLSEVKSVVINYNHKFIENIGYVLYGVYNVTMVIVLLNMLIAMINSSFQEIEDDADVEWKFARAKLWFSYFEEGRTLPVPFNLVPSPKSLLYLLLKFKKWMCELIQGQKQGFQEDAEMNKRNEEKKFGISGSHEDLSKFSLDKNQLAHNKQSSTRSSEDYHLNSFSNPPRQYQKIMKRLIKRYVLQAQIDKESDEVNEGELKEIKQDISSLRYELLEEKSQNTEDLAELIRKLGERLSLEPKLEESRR
# TRPC4 potent: allosterically enhances the mouse TRPC4 cation channel; Q9QUQ5; HEK293 TRPC4beta/mu-opioid, DAMGO EC20, Fluo-4 Ca2+ flux; stronger effect = higher value; B-score at 10 µM; actives 0.42% (n = 310,000);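 active = B-score of calcium response area above 5 SD of library B-scores, with initial fluorescence ratio within 5 SD of library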;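 also: B-score of integrated fluorescence ratio over time as area under calcium response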
# TRPC4 agonist: TRPC4 (mouse) channel activation. actives 0.49% (n = 310,000). B-score at 10 µM. AID 2237. HEK293 TRPC4beta/mu-opioid, Fluo4 calcium fluorescence; stronger effect = higher value. Q9QUQ5;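 active = B-score above 5 SD of library B-scores, and initial fluorescence ratio not above library mean plus 5 SD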;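 also: positive B-score marks a calcium rise read as TRPC4 activation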
#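 System – HEK293 cells stably co-expressing mouse TRPC4beta and mu-opioid receptor · Signal – Fluo4 calcium-sensitive dye fluorescence, kinetic, 1 Hz baseline · Benchmarks – buffer (low) and maximal DAMGO (high) · Read-out – B score of integrated fluorescence ratio per well · Incubation – dye loading 45 min room temperature, 110 s kinetic read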
# TRPC4 inh: TRPC4 (mouse) channel inhibition. Q9QUQ5. HEK293 TRPC4beta/mu-opioid, DAMGO-evoked Fluo4 calcium flux; stronger effect = lower value. B-score at 10 µM. actives 0.39% (n = 300,000);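 active = B-score over 3 SD under the library average, no early fluorescence shift, positive overall ratio signal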
#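 material = TRPC4beta/mu-opioid receptor HEK293 cell line | probe or stimulus = sequential submaximal and maximal DAMGO stimulation | compound dosing = one concentration per compound | measured by = Fluo4 Ca2+ flux fluorescence | evaluation = integrated fluorescence ratio relative to baseline, converted to per-well B score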
# TRPC6 activator: activators of mouse TRPC6 channel; Q61143; HEK293-TRPC6 membrane potential dye fluorescence; stronger effect = higher value; B-score at 10 µM; actives 0.13% (n = 310,000); AID 2550;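 active = B-score of the integrated fluorescence ratio above library mean plus 3 SD, and starting fluorescence ratio within library mean plus 5 SD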;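 also: higher score means more depolarization so channel activation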
# TRPC4 spec 2: mouse TRPC4 off-target activity of TRPC6 inhibitors, second screen | shares compounds with TRPC6 inhibitor | HEK293 TRPC4/MOR, membrane potential dye fluorescence; channel activated by saturating DAMGO dose | inhibition, % at 10 µM | actives 42% (n = 920);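 active = compounds whose fluorescence signal differed from control wells by over 3 SD, either direction, in both duplicate plates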
# TRPC4 spec: tests whether TRPC6 inhibitors also affect mouse TRPC4; HEK293 TRPC4/mu-opioid, membrane potential fluorescence; shares compounds with TRPC6 inhibitor; activity change, negative = inhibition, % at 10 µM; actives 61% (n = 920);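 active = rise or fall in signal beyond 3 SD of buffer-only wells in both replicate plates, either sign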;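 also: integrated kinetic ratio of fluorescence range over baseline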
# HEK293 MPD ctr 2-1: second check of TRPC6 inhibitor effects in parental HEK293 cells | parental HEK293 membrane potential dye fluorescence; maximal acetylcholine challenge after compound addition | signal change vs control, % at 10 µM | actives 31% (n = 920) | shares compounds with TRPC6 inhibitor;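 active = membrane potential signal moving either way by over 3 SD of the maximum-effect control, in both duplicate plates, meaning non-specific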
# HEK293 MPD ctr-1: counter-screen for TRPC6 inhibitors: effect in parental HEK293 cells; shares compounds with TRPC6 inhibitor; parental HEK293 membrane potential dye fluorescence; membrane potential signal change, % at 10 µM; actives 60% (n = 920); AID 2780;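 active = membrane potential signal shifting up or down by more than 3 SD of buffer-only wells, on both duplicate plates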
# HEK293 MPD ctr-2: checks TRPC6 modulator effects in parental HEK293 cells; shares compounds with TRPC6 inhibitor; membrane potential signal change, % at 10 µM; actives 51% (n = 2,400); membrane potential dye fluorescence;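 active = membrane potential signal moves up or down beyond 5 SD from buffer-only wells, on both duplicate plates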
# HEK293 MPD ctr 2-2: second counter-screen for TRPC6 modulators: effect in parental HEK293 cells. inhibition, % at 10 µM. membrane potential dye fluorescence; after compound, maximal acetylcholine stimulation. shares compounds with TRPC6 inhibitor. actives 14% (n = 2,400);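 active = membrane potential signal drops by more than 5 SD from the mean control signal, in both duplicate plates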;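 also: plate controls were acetylcholine ECmax control wells for no effect and buffer only wells for full effect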
# TRPC4/MOR mod: mouse TRPC4 off-target activity of TRPC6 modulators; percent change from control (negative = decrease, positive = increase), % at 10 µM; shares compounds with TRPC6 inhibitor; actives 69% (n = 2,400); HEK293 TRPC4/mu-opioid, membrane potential fluorescence;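 active = membrane potential signal moved up or down beyond 5 SD of buffer control wells, in both duplicate plates, actives on both sides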;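 also: plate controls were assay buffer wells for no effect and DAMGO maximal-effect wells for full effect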
# TRPC4/MOR inh 2: second check of whether TRPC6 modulators also affect mouse TRPC4. shares compounds with TRPC6 inhibitor. HEK293 TRPC4/mu-opioid, membrane potential dye fluorescence; stimulated with maximal-effect DAMGO. inhibition, % at 10 µM. actives 55% (n = 2,400);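 active = drop in membrane potential signal beyond 5 SD of the control wells in both duplicate plates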;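 also: TRPC4 counter screen for TRPC6 hits run under conditions tuned for TRPC6 not TRPC4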
# TRPC6 block conf: confirmation of mouse TRPC6 inhibitors; shares compounds with TRPC6 inhibitor; HEK293-TRPC6, membrane potential dye, ACh-evoked depolarization; inhibition, % at 10 µM; actives 43% (n = 3,300); AID 488960;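 active = fluorescence ratio falls more than 5 SD below the full-stimulation control mean, in both duplicate runs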;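 also: integrated fluorescence ratio of peak minus minimum over baseline after agonist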
# TRPC6 act confirm: confirmation of mouse TRPC6 activators; shares compounds with TRPC6 inhibitor; HEK293-TRPC6 membrane potential dye fluorescence, FDSS; activation, % at 10 µM; actives 11% (n = 2,800); AID 488961;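 active = ratio signal rise beyond 5 SD above unstimulated control wells' mean, seen in both duplicate runs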;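 also: plate controls were buffer EC0 wells for no effect and acetylcholine ECmax response for full effect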
# * marks the source's active call; other numbers are inactive results; i = inactive; nt = no result shown. The list is not random: actives were taken first. Their share in the collection is about 2.3%.
SMILES,TRPC6 inhibitor,TRPC4 potent,TRPC4 agonist,TRPC4 inh,TRPC6 activator,HEK293 MPD ctr-2,HEK293 MPD ctr 2-2,TRPC4/MOR mod,TRPC4/MOR inh 2,TRPC6 block conf,TRPC6 act confirm,others
O=c1c2ccccc2oc2cc(NCCCN3CCOCC3)ccc12,i,i,i,i,i,nt,nt,nt,nt,nt,nt,
CCCCc1cc(=O)oc2cc(C)cc(OCC(=O)NCc3ccncc3)c12,-7.4*,i,i,i,i,i,i,i,i,i,i,
COc1ccc(/C=C2\CCc3ccccc3C2=O)cc1O,i,i,i,i,i,nt,nt,nt,nt,nt,nt,
Cn1c(=O)c2c(nc(N3CCOCC3)n2CCc2ccccc2)n(C)c1=O,i,i,i,i,i,nt,nt,nt,nt,nt,nt,
CCCc1cc2c(OC(=O)CC)c(-c3ccc(C(=O)OCC)o3)c(=O)oc2cc1OC,i,i,i,i,i,nt,nt,nt,nt,nt,nt,
CCCCn1c(=N)n(CC(O)COc2cccc(C)c2)c2ccccc21 (stereo not given),-6.7*,i,i,i,i,nt,nt,nt,nt,i,nt,TRPC4 spec 2=38%*;TRPC4 spec=40%*;HEK293 MPD ctr 2-1=270%*;HEK293 MPD ctr-1=23%*
O=C(Nc1ccc(Cl)cc1)c1ccc(-n2cncn2)c([N+](=O)[O-])c1,-5.5*,i,i,i,i,-106%*,i,i,56%*,i,i,
CN(C)c1ccc(N=C/C=C2\N(C)c3ccccc3C2(C)C)cc1,-6.6*,i,i,i,i,i,i,-16%*,53%*,58%*,i,
CC(C)(C)c1nc(NC(=O)Nc2ccccc2)sc1Br,i,i,i,i,i,nt,nt,nt,nt,nt,nt,
CC(C)=CCCC(C)CN1CCC(n2nccc2NC(=O)c2ccc3c(c2)OCO3)CC1 (stereo not given),-7.3*,i,i,i,i,nt,nt,nt,nt,56%*,i,TRPC4 spec 2=36%*;TRPC4 spec=6.8%*;HEK293 MPD ctr 2-1=268%*;HEK293 MPD ctr-1=10%*
CC[N+](C)(C)CC/C=C1/c2ccccc2Sc2ccc(Cl)cc21,-8.8*,i,i,i,i,nt,nt,nt,nt,79%*,i,TRPC4 spec 2=i;TRPC4 spec=-11%*;HEK293 MPD ctr 2-1=i;HEK293 MPD ctr-1=i
CC(=O)Nc1ccc(NS(=O)(=O)c2cccc3nonc23)cc1,i,i,i,i,i,nt,nt,nt,nt,nt,nt,
CN1CCN(c2ccc(CNC(=O)c3cc4ccccc4o3)cc2)CC1,-5.3*,i,i,i,i,i,i,i,32%*,i,i,
Cc1cc(-c2ccc(Cl)cc2Cl)c(C#N)c(=O)[nH]1,i,i,i,i,i,nt,nt,nt,nt,nt,nt,
COc1ccccc1N1CC(O)=C(c2nc3ccccc3c(=O)[nH]2)C1=N,-5*,i,i,i,i,i,i,9.0%*,i,i,nt,
CC(C)CCN1CCN(C2CSCCSC2)CC1CCO (stereo not given),i,i,i,i,i,nt,nt,nt,nt,nt,nt,
COCCCNC(=O)c1cc2c(=O)n3cccc(C)c3nc2n(C(C)C)c1=N,-5*,i,i,i,i,i,67%*,i,30%*,45%*,i,
COc1ccc(OCC(O)COc2ccc(OC)cc2)cc1,-6.4*,i,i,i,i,i,i,i,i,66%*,nt,
O=C(NC(=S)N(CC1CCC1)CC1CCCO1)c1cccc([N+](=O)[O-])c1 (stereo not given),i,i,i,i,i,nt,nt,nt,nt,nt,nt,
CN1c2ccc([N+](=O)[O-])cc2N(C)C1(C)c1ccccc1 (stereo not given),i,i,i,i,i,nt,nt,nt,nt,nt,nt,
CCN(CC)c1ccc(S(=O)(=O)N2CCCCC2)cc1NC(=O)C1CCC1,-5.5*,i,i,i,12*,i,i,22%*,30%*,76%*,96%*,
COc1cc(N/C(N)=N/c2nc(C)cc(C)n2)c(OC)cc1Cl,-8.2*,i,i,i,i,nt,nt,nt,nt,90%*,i,TRPC4 spec 2=i;TRPC4 spec=-11%*;HEK293 MPD ctr 2-1=i;HEK293 MPD ctr-1=-170%*
Cn1c(-c2ccc3c(c2)OCO3)cnc1NCc1cccc(Cl)c1,-7.9*,i,i,i,i,nt,nt,nt,nt,i,i,TRPC4 spec 2=46%*;TRPC4 spec=i;HEK293 MPD ctr 2-1=i;HEK293 MPD ctr-1=i
CCN1C(=O)C(=O)N(CC(=O)c2[nH]c(C)c(C(C)=O)c2C)C1=O,i,i,i,i,i,nt,nt,nt,nt,nt,nt,
Cc1cc(Br)cc(Br)c1OCC(=O)NNC(=O)c1ccoc1C,i,i,i,i,i,nt,nt,nt,nt,nt,nt,
O=C(O)c1ccc(NC2=Nc3cccc4cccc2c34)cc1,i,i,i,i,i,nt,nt,nt,nt,nt,nt,
CCOc1ccc(S(=O)(=O)NNS(=O)(=O)c2ccc(C)cc2C)cc1,i,i,i,i,i,nt,nt,nt,nt,nt,nt,
CCOC(=O)c1ccccc1NC(=O)COC(=O)C1CCCC1,-8.1*,i,i,i,14*,137%*,i,32%*,i,58%*,118%*,
